Results: PubChem BioAssay
Some of the results follow. Unmarked numbers belong to inactive results. Activity calls are given as the source filed them.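 The calls were made as follows, unless noted: active = mean percent activation of the reporter above a cutoff set as the average over tested compounds plus their standard deviation; inactive = the rest.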

What follows are molecules tested against Oxysterols receptor LXR-beta (Homo sapiens) (UniProt P55055) (assay: LXR agonists, Gal4 luciferase reporter, confirmation, counter-screen for hcDAF-12 agonist project, cell-based, luminescence, HEK293, H. contortus campaign (AID 743027)). Details: HEK293 Gal4-LXR tk-luc reporter, 24 h, at 6.8 µM, active compounds read high, normalized: DMSO 0%, positive control 100%.
Sequence of Oxysterols receptor LXR-beta (Homo sapiens) (P55055 whole entry, looked up, the tested form may be a part): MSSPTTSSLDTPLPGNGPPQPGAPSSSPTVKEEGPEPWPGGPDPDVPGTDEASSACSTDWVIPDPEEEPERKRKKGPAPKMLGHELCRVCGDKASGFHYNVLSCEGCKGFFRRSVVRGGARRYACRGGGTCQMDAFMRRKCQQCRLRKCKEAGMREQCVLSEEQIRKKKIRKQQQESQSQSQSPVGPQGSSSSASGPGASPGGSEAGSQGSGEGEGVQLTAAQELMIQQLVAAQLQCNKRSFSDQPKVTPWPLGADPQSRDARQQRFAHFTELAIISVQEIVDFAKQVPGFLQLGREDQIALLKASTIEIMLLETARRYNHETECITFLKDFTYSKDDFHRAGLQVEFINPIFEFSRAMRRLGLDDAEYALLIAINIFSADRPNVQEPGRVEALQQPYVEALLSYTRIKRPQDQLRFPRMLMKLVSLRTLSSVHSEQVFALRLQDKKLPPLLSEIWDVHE
Method in brief: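 System: HEK293 cells transfected with Gal4-LXR vector plus GAL4-driven tk-luciferase reporter / Replicates: triplicate wells per compound / Detection: luciferase luminescence read with One-Glo reagent / Read-out basis: % activation / Timing: 24 h compound exposure at 37 °C, 5% CO2 / Benchmarks: DMSO low control, positive-control high control / Compound dosing: 6.8 µM single dose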
With `CC(=O)Nc1cccc(C(=O)OCC(=O)c2ccc3c(c2)OCO3)c1` the activation was 1.92%.
`Nc1ccc(C(=O)Nc2ccccc2N)cc1` showed an activation of 1.14%.
`Clc1ccc(Nc2ccc3ccccc3n2)cc1` was tested, and the activation was 2.07%.
Molecule `Cn1c(-c2ccco2)nc2cc3ccccc3cc21` has an activation of 2.33%.
Work on `Cc1cc(OCc2cc(C(=O)NCc3cc(C(C)C)no3)no2)cc(C)c1Cl` yielded an activation of 0.91%.
Molecule `O=C(Nc1ncccc1O)c1ccc(C(=O)c2ccccc2)cc1` has an activation of 1.21%.
`Brc1ccccc1C1N=C(c2ccccc2)NO1` (configuration not stated) was tested, and the activation was 1.08%.
Work on `Oc1cccc2ccc(/C=C/c3ccc(Br)s3)nc12` yielded an activation of 1.05%.
With `Brc1ccc(-c2noc(-c3ccccc3)n2)o1` the activation was 0.77%.
`Cn1c(=NC(=O)c2ccco2)sc2cccc(F)c21` showed an activation of 1.46%.
Work on `Oc1ccccc1-c1cc(-c2ccc(Cl)cc2)n[nH]1` yielded an activation of 1.85%.
With `Cc1ccnc(Nc2nc3ccccc3s2)n1` the activation was 1.72%.
`Cc1ccc(-n2cc3ccc([N+](=O)[O-])cc3n2)cc1` gave an activation of 2.14%.
`OC(c1ccccc1)c1nc(-c2cnc3ccccc3c2)cs1` (configuration not stated) was tested, and the activation was 1.85%.
Work on `O=C(Nc1ccn(Cc2ccccc2)n1)c1cccc(F)c1` yielded an activation of 1.66%.
In the case of `O=C(NC(=O)c1ccccc1)Nc1ccccc1O`, the activation is reported as 1.94%.
Molecule `c1ccc(Cc2c(-c3ccco3)nc3c4ccccc4ccn23)cc1` has an activation of 1.44%.
Work on `Cn1c(=NC(=O)C2CC2)sc2cc(F)cc(F)c21` yielded an activation of -0.11%.
`O=C(Nc1ccccc1)Nc1nc2ccccc2s1` showed an activation of 1.95%.
`Brc1ccc2nc(N3CCCC3)sc2c1` was tested, and the activation was 0.77%.
`Cc1cc(N=Nc2ccc3ccccc3c2)ccc1O` showed an activation of 1.85%.
In the case of `Cc1ccc(NC(=O)c2cc3ccccc3o2)cc1`, the activation is reported as 1.5%.
Molecule `Cn1ccnc1SCC(=O)Nc1ccc2c(c1)OCCO2` has an activation of 0.85%.
`COc1ccc2nc(-c3ccccn3)ccc2c1` gave an activation of 1.86%.
`Cc1cccc(/C(N)=N/OC(=O)c2ccccc2Cl)c1` was tested, and the activation was 2.08%.
In the case of `Cn1c(NC(=O)c2ccccc2)nc2ccccc21`, the activation is reported as 1.51%.
Molecule `Cc1ccc(SCCSc2ncccn2)cc1` has an activation of 1.19%.
Work on `c1cnc(N2CCN(c3ccc4ccccc4n3)CC2)nc1` yielded an activation of 0.85%.
In the case of `COc1ccc(C2=NN(C(=O)c3ccccc3C(=O)O)C(c3ccccc3O)C2)cc1` (configuration not stated), the activation is reported as 0.16%.
With `Cc1cccc(NC(=O)c2ccc3ccccc3n2)n1` the activation was 1.06%.
`O=C(c1cnn(-c2ccc(Cl)cc2)c1)c1ccccc1O` showed an activation of 1.48%.
Work on `CCOC(=O)c1cn[nH]c1NC(=S)Nc1ccccc1` yielded an activation of 1.51%.
In the case of `NC(=O)c1ccccc1N=Cc1ccc2ccccc2c1`, the activation is reported as 0.6%.
Molecule `CN1CCN(c2ccc(NC(=O)c3ccc4c(c3)OCCO4)cc2Cl)CC1` has an activation of 1.56%.
For `O=C(/C=C/c1cnc2ccccc2n1)NC1CCCCCC1`, the activation was 0.79%.
Molecule `Cc1ccnc(NC(=O)CCNS(=O)(=O)c2ccc(C)c(C)c2)c1` has an activation of 1.16%.

Each molecule was assayed on Nuclear hormone receptor DAF-12 (Haemonchus contortus) (assay: H. contortus DAF-12 receptor agonists, confirmation, cell-based, luminescence, HEK293, lit1-tk-luc, triplicate (AID 743032;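 active = mean activation across triplicate tests above the threshold derived from the earlier primary screen, cut at about 5.5% in these data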;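 also: 0% = DMSO only wells and 100% = 3 µM Δ7-dafachronic acid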)). Details: HEK293 hcDAF-12 lit1-tk-luc reporter, at 6.8 µM, active compounds read high, % of Δ7-dafachronic acid response.
`CC(=O)Nc1cccc(C(=O)OCC(=O)c2ccc3c(c2)OCO3)c1` was tested, and the activation was 8.03% (active).
In the case of `Nc1ccc(C(=O)Nc2ccccc2N)cc1`, the activation is reported as 9.52% (active).
For `Clc1ccc(Nc2ccc3ccccc3n2)cc1`, the activation was 15% (active).
With `Cn1c(-c2ccco2)nc2cc3ccccc3cc21` the activation was 17.3% (active).
In the case of `Cc1cc(OCc2cc(C(=O)NCc3cc(C(C)C)no3)no2)cc(C)c1Cl`, the activation is reported as 7.69% (active).
With `O=C(Nc1ncccc1O)c1ccc(C(=O)c2ccccc2)cc1` the activation was 8.51% (active).
With `Brc1ccccc1C1N=C(c2ccccc2)NO1` (configuration not stated) the activation was 11.3% (active).
In the case of `Oc1cccc2ccc(/C=C/c3ccc(Br)s3)nc12`, the activation is reported as 13.8% (active).
For `Brc1ccc(-c2noc(-c3ccccc3)n2)o1`, the activation was 7.78% (active).
With `Cn1c(=NC(=O)c2ccco2)sc2cccc(F)c21` the activation was 15% (active).
With `Oc1ccccc1-c1cc(-c2ccc(Cl)cc2)n[nH]1` the activation was 14.7% (active).
`Cc1ccnc(Nc2nc3ccccc3s2)n1` was tested, and the activation was 18.5% (active).
With `Cc1ccc(-n2cc3ccc([N+](=O)[O-])cc3n2)cc1` the activation was 6.7% (active).
With `OC(c1ccccc1)c1nc(-c2cnc3ccccc3c2)cs1` (configuration not stated) the activation was 6.14% (active).
For `O=C(Nc1ccn(Cc2ccccc2)n1)c1cccc(F)c1`, the activation was 7.02% (active).
In the case of `O=C(NC(=O)c1ccccc1)Nc1ccccc1O`, the activation is reported as 13.2% (active).
For `c1ccc(Cc2c(-c3ccco3)nc3c4ccccc4ccn23)cc1`, the activation was 15.8% (active).
Work on `Cn1c(=NC(=O)C2CC2)sc2cc(F)cc(F)c21` yielded an activation of 5.5%.
In the case of `O=C(Nc1ccccc1)Nc1nc2ccccc2s1`, the activation is reported as 9.44% (active).
With `Brc1ccc2nc(N3CCCC3)sc2c1` the activation was 5.13%.
With `Cc1cc(N=Nc2ccc3ccccc3c2)ccc1O` the activation was 8.43% (active).
`Cc1ccc(NC(=O)c2cc3ccccc3o2)cc1` was tested, and the activation was 7.27% (active).
`Cn1ccnc1SCC(=O)Nc1ccc2c(c1)OCCO2` gave an activation of 2.69%.
For `COc1ccc2nc(-c3ccccn3)ccc2c1`, the activation was 11.8% (active).
For `Cc1cccc(/C(N)=N/OC(=O)c2ccccc2Cl)c1`, the activation was 15.3% (active).
With `Cn1c(NC(=O)c2ccccc2)nc2ccccc21` the activation was 16.7% (active).
For `Cc1ccc(SCCSc2ncccn2)cc1`, the activation was 7.13% (active).
`c1cnc(N2CCN(c3ccc4ccccc4n3)CC2)nc1` showed an activation of 5.39%.
`COc1ccc(C2=NN(C(=O)c3ccccc3C(=O)O)C(c3ccccc3O)C2)cc1` (configuration not stated) was tested, and the activation was 2.72%.
`Cc1cccc(NC(=O)c2ccc3ccccc3n2)n1` was tested, and the activation was 10.5% (active).
For `O=C(c1cnn(-c2ccc(Cl)cc2)c1)c1ccccc1O`, the activation was 7.41% (active).
Molecule `CCOC(=O)c1cn[nH]c1NC(=S)Nc1ccccc1` has an activation of 4.78%.
For `NC(=O)c1ccccc1N=Cc1ccc2ccccc2c1`, the activation was 5.79% (active).
For `CN1CCN(c2ccc(NC(=O)c3ccc4c(c3)OCCO4)cc2Cl)CC1`, the activation was 6.28% (active).
With `O=C(/C=C/c1cnc2ccccc2n1)NC1CCCCCC1` the activation was 4.58%.
In the case of `Cc1ccnc(NC(=O)CCNS(=O)(=O)c2ccc(C)c(C)c2)c1`, the activation is reported as 5.73% (active).
